The source of these data is ChEMBL document CHEMBL4619791, “3-Difluoroalkyl Quaternary Oxindoles Inhibit Macrophage Pyroptosis by Blocking Inflammasome Recruitment of Caspase-1” (ACS Med Chem Lett, 2020).

Activity calls are given as the source filed them. The calls are words filed in the database; no cut-off is given here.

Data set [1] can be described thus: Toxicity in zebrafish embryo. The arrangement: species or system Danio rerio. To be noted: in vivo. A digest of the protocol:
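Zebrafish embryos exposed to compound. EC100 is the concentration at which all treated embryos show early lethality, embryonic defects or developmental delay.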

Data set [2] has as its system J774.A1. As to the kind of experiment: Inhibition of pyroptosis in LPS-primed immortalized mouse […] cells assessed as reduction in nigericin-induced IL-beta secretion by imaging analysis. Format: functional.
The subject of data set [3] is J774.A1. The experiment in a line: Inhibition of pyroptosis in LPS-primed immortalized mouse […] cells followed by subsequent nigericin stimulation by imaging analysis. Format: functional, cell-based.
The next data set deals with T1, Caspase-1 (Homo sapiens) (UniProt P29466).
T1 sequence (whole entry): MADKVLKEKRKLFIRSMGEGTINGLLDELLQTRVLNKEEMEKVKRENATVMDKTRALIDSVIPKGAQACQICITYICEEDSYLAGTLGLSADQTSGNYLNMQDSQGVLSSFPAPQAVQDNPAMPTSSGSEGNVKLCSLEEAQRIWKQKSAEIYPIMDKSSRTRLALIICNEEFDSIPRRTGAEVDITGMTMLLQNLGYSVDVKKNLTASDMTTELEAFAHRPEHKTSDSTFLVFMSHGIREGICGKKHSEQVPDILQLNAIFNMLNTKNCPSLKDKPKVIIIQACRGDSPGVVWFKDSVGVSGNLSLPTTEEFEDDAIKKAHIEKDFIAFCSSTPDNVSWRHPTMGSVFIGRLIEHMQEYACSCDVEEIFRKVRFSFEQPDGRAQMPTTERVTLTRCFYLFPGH
As to the kind of experiment: Inhibition of pronase-mediated caspase-1 degradation in HEK293 cell lysate at 5 uM measured after 30 mins by DARTS based Western blot analysis. Type of data set: cell-free. A digest of the protocol: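 DARTS assay: cell lysates pretreated with compound, then digested with different Pronase concentrations. Caspase-1 stability read by immunoblot against a histone H3 control.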

Turning to `CCOC(CN1C(=O)C(NC(=O)OC(C)(C)C)(C(F)(F)C(=O)c2ccc(OC)cc2)c2ccccc21)OCC` (stereo not drawn), the EC100 in data set [1] was more than 50 µM. Moreover, the Activity in the data set on J774.A1 [2] was 202.6 pg/mL. For the same compound, the EC50 in the data set on J774.A1 [3] was 17.5 µM.
In data set [1], `CN1C(=O)C(NC(=O)OC(C)(C)C)(C(F)(F)C(=O)c2ccccc2)c2ccccc21` (stereo not drawn) returned an EC100 of more than 50 µM. Besides, in the data set on J774.A1 [2], the Activity is 232.64 pg/mL. Besides, the inhibition result on Caspase-1 (Homo sapiens) was “inactive”.
As for `CC(C)(C)OC(=O)NC1(C(F)(F)C(=O)c2ccccc2)C(=O)Nc2ccccc21` (stereo not drawn), in data set [1], the EC100 is more than 50 µM. Besides, the Activity in the data set with J774.A1 [2] worked out at 240.83 pg/mL.
In the case of `N#CC(C#N)C1(C(F)(F)C(=O)c2ccc(Cl)cc2)C(=O)Nc2ccccc21` (stereo not drawn), the EC100 in data set [1] is 20 µM. The Activity in the data set on J774.A1 [2] is 252.29 pg/mL.
Turning to `CCOC(CN1C(=O)C(NC(=O)OC(C)(C)C)(C(F)(F)C(=O)c2ccccc2)c2ccccc21)OCC` (stereo not drawn), the EC100 in data set [1] stood at 50 µM. For the same compound, in the data set with J774.A1 [2], the Activity came out at 222.04 pg/mL. This compound also came in with an EC50 with J774.A1 [3] of 9.5 µM.

What is called EC50 is the concentration needed to bring the measured effect to its halfway point. Read a low EC50 as an effect from little substance.
